From ChEMBL document CHEMBL4689842, “EUbOPEN Chemogenomics Library wave 1” (2021)

How the values were obtained:
Fibroblast = test: Incucyte cell viability with human fibroblast; assay type: toxicity, cell-based; conditions: 10 µM, compound concentration 10 uM; also: filed as whole numbers so only -1 and 0 and 1 occur
HEK-293T = test: Multiplex assay against HEK293T; assay type: toxicity, cell-based; conditions: human;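 as to Population Tubulin-Different-Phenotype (%): share of the cells with healthy nuclei that show this phenotype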
Procedure, shortened: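 Live cells were stained at seeding with Hoechst33342, BioTracker Green Microtubule Cytoskeleton Dye, MitoTracker Red and Annexin V Alexa Fluor 680, then imaged on a CQ1 microscope at 37°C and 5% CO2 after compound addition. CellPathfinder machine-learning gating split cells into Hoechst high-intensity objects or normal cells. Normal cells were split into healthy, pyknosed or fragmented nuclei, and pyknosed cells into mitotic or apoptotic. Tubulin, mitochondrial-mass and membrane-permeability phenotypes are per cents of healthy-nucleus cells.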

[1] = 12 h, 1 µM, compound concentration 1 uM, replicate 1
[2] = 12 h, 1 µM, compound concentration 1 uM, replicate 2
[3] = 12 h, 10 µM, compound concentration 10 uM, replicate 1
[4] = 12 h, 10 µM, compound concentration 10 uM, replicate 2
[5] = 24 h, 1 µM, compound concentration 1 uM, replicate 1
[6] = 24 h, 1 µM, compound concentration 1 uM, replicate 2
[7] = 24 h, 10 µM, compound concentration 10 uM, replicate 1
[8] = 24 h, 10 µM, compound concentration 10 uM, replicate 2
[9] = 48 h, 1 µM, compound concentration 1 uM, replicate 1
[10] = 48 h, 1 µM, compound concentration 1 uM, replicate 2
[11] = 48 h, 10 µM, compound concentration 10 uM, replicate 1
[12] = 48 h, 10 µM, compound concentration 10 uM, replicate 2

## C[C@@H](Oc1cc(-n2cnc3ccc(CN4CCN(C)CC4)cc32)sc1C(N)=O)c1ccccc1C(F)(F)F [GSK-461364]
Fibroblast; 0 h, replicate number 2, timepoint 0 hours
  Growth Rate: 0
Fibroblast; 6 h, replicate number 1, timepoint 6 hours
  Growth Rate: 0
Fibroblast; 6 h, replicate number 2, timepoint 6 hours
  Growth Rate: 1
Fibroblast; 12 h, replicate number 1, timepoint 12 hours
  Growth Rate: 0
Fibroblast; 18 h, replicate number 1, timepoint 18 hours
  Growth Rate: 0
Fibroblast; 24 h, replicate number 1, timepoint 24 hours
  Growth Rate: 0
HEK-293T; [1]
  Population Apoptotic (%): 62%
  Population Fragmented Nuclei (%): 14%
  Population Healthy Nuclei (%): 19%
  Population Hoechst High Intensity Objects (%): 17%
  Population Membrane Permeable-Phenotype (%): 5%
  Population Mitochondria Different-Phenotype (%): 98%
  Population Mitotic Cells (%): 37%
  Population Normal (%): 82%
  Population Pyknosed Nuclei (%): 65%
  Population Tubulin-Different-Phenotype (%): 96%
  Total Cell Count: 322
HEK-293T; [2]
  Population Apoptotic (%): 27%
  Population Fragmented Nuclei (%): 10%
  Population Healthy Nuclei (%): 33%
  Population Hoechst High Intensity Objects (%): 4%
  Population Membrane Permeable-Phenotype (%): 20%
  Population Mitochondria Different-Phenotype (%): 60%
  Population Mitotic Cells (%): 72%
  Population Normal (%): 95%
  Population Pyknosed Nuclei (%): 56%
  Population Tubulin-Different-Phenotype (%): 71%
  Total Cell Count: 142
HEK-293T; [3]
  Population Apoptotic (%): 80%
  Population Fragmented Nuclei (%): 16%
  Population Healthy Nuclei (%): 11%
  Population Hoechst High Intensity Objects (%): 22%
  Population Membrane Permeable-Phenotype (%): 7%
  Population Mitochondria Different-Phenotype (%): 100%
  Population Mitotic Cells (%): 19%
  Population Normal (%): 77%
  Population Pyknosed Nuclei (%): 71%
  Population Tubulin-Different-Phenotype (%): 74%
  Total Cell Count: 294
HEK-293T; [4]
  Population Apoptotic (%): 66%
  Population Fragmented Nuclei (%): 11%
  Population Healthy Nuclei (%): 14%
  Population Hoechst High Intensity Objects (%): 10%
  Population Membrane Permeable-Phenotype (%): 12%
  Population Mitochondria Different-Phenotype (%): 75%
  Population Mitotic Cells (%): 33%
  Population Normal (%): 89%
  Population Pyknosed Nuclei (%): 73%
  Population Tubulin-Different-Phenotype (%): 62%
  Total Cell Count: 187
HEK-293T; [5]
  Population Apoptotic (%): 66%
  Population Fragmented Nuclei (%): 14%
  Population Healthy Nuclei (%): 22%
  Population Hoechst High Intensity Objects (%): 16%
  Population Membrane Permeable-Phenotype (%): 0%
  Population Mitochondria Different-Phenotype (%): 98%
  Population Mitotic Cells (%): 33%
  Population Normal (%): 83%
  Population Pyknosed Nuclei (%): 62%
  Population Tubulin-Different-Phenotype (%): 96%
  Total Cell Count: 321
HEK-293T; [6]
  Population Apoptotic (%): 38%
  Population Fragmented Nuclei (%): 8%
  Population Healthy Nuclei (%): 43%
  Population Hoechst High Intensity Objects (%): 3%
  Population Membrane Permeable-Phenotype (%): 12%
  Population Mitochondria Different-Phenotype (%): 54%
  Population Mitotic Cells (%): 61%
  Population Normal (%): 96%
  Population Pyknosed Nuclei (%): 47%
  Population Tubulin-Different-Phenotype (%): 75%
  Total Cell Count: 154
HEK-293T; [7]
  Population Apoptotic (%): 81%
  Population Fragmented Nuclei (%): 26%
  Population Healthy Nuclei (%): 10%
  Population Hoechst High Intensity Objects (%): 25%
  Population Membrane Permeable-Phenotype (%): 4%
  Population Mitochondria Different-Phenotype (%): 100%
  Population Mitotic Cells (%): 18%
  Population Normal (%): 74%
  Population Pyknosed Nuclei (%): 63%
  Population Tubulin-Different-Phenotype (%): 45%
  Total Cell Count: 298
HEK-293T; [8]
  Population Apoptotic (%): 86%
  Population Fragmented Nuclei (%): 12%
  Population Healthy Nuclei (%): 25%
  Population Hoechst High Intensity Objects (%): 5%
  Population Membrane Permeable-Phenotype (%): 0%
  Population Mitochondria Different-Phenotype (%): 97%
  Population Mitotic Cells (%): 13%
  Population Normal (%): 94%
  Population Pyknosed Nuclei (%): 62%
  Population Tubulin-Different-Phenotype (%): 63%
  Total Cell Count: 207
HEK-293T; [9]
  Population Apoptotic (%): 66%
  Population Fragmented Nuclei (%): 22%
  Population Healthy Nuclei (%): 18%
  Population Hoechst High Intensity Objects (%): 22%
  Population Membrane Permeable-Phenotype (%): 2%
  Population Mitochondria Different-Phenotype (%): 95%
  Population Mitotic Cells (%): 33%
  Population Normal (%): 77%
  Population Pyknosed Nuclei (%): 59%
  Population Tubulin-Different-Phenotype (%): 97%
  Total Cell Count: 325
HEK-293T; [10]
  Population Apoptotic (%): 67%
  Population Fragmented Nuclei (%): 10%
  Population Healthy Nuclei (%): 60%
  Population Hoechst High Intensity Objects (%): 2%
  Population Membrane Permeable-Phenotype (%): 6%
  Population Mitochondria Different-Phenotype (%): 53%
  Population Mitotic Cells (%): 32%
  Population Normal (%): 97%
  Population Pyknosed Nuclei (%): 28%
  Population Tubulin-Different-Phenotype (%): 76%
  Total Cell Count: 191
HEK-293T; [11]
  Population Apoptotic (%): 77%
  Population Fragmented Nuclei (%): 27%
  Population Healthy Nuclei (%): 4%
  Population Hoechst High Intensity Objects (%): 26%
  Population Membrane Permeable-Phenotype (%): 11%
  Population Mitochondria Different-Phenotype (%): 100%
  Population Mitotic Cells (%): 22%
  Population Normal (%): 73%
  Population Pyknosed Nuclei (%): 68%
  Population Tubulin-Different-Phenotype (%): 55%
  Total Cell Count: 287
HEK-293T; [12]
  Population Apoptotic (%): 79%
  Population Fragmented Nuclei (%): 12%
  Population Healthy Nuclei (%): 31%
  Population Hoechst High Intensity Objects (%): 10%
  Population Membrane Permeable-Phenotype (%): 0%
  Population Mitochondria Different-Phenotype (%): 98%
  Population Mitotic Cells (%): 20%
  Population Normal (%): 89%
  Population Pyknosed Nuclei (%): 55%
  Population Tubulin-Different-Phenotype (%): 56%
  Total Cell Count: 204
